Measurements taken from paper PMC3562655 (Journal of bone and mineral research : the official journal …, 2013).

Columns and labels:
[1] = tested on: Phospho1^-/- chondrocytes; experiment: Mineralization of Phospho1-/- chondrocytes; format: cell-based; settings: not shown
[2] = target: T1, purified recombinant human PHOSPHO1 (Homo sapiens, UniProt Q8TCT1); experiment: PHOSPHO1 inhibition, Biomol Green colorimetric phosphate release assay; format: biochemical; settings: for IC50: pH 6.7, 60 min room temperature
T1 sequence (Q8TCT1 1-292 isoform Q8TCT1-3): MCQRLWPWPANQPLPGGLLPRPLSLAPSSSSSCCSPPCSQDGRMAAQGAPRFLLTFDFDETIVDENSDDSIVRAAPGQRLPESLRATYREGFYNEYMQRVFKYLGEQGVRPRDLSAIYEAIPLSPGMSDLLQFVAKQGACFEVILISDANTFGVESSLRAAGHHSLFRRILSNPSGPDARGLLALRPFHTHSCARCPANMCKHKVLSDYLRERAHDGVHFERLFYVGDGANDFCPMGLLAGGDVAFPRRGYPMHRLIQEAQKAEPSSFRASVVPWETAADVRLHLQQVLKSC

TNAP = target: T2, TNAP (Homo sapiens, UniProt P05186); settings: ref Ciancaglini et al. (2010), 25, 42; cited from earlier work
T2 sequence (P05186 18-502 limits assumed): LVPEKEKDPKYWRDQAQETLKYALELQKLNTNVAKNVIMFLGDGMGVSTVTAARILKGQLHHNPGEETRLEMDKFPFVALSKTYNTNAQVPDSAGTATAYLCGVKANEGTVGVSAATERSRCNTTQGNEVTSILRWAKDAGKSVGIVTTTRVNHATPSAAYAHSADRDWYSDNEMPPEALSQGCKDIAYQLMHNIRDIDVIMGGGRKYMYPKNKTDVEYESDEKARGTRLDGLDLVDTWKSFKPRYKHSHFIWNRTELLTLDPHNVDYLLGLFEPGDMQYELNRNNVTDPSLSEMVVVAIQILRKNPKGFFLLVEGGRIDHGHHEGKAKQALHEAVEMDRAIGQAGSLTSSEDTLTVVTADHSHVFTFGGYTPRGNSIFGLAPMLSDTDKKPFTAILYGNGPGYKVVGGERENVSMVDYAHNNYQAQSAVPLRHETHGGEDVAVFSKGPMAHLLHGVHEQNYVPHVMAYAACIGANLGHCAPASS

WT VSMCs = experiment: Calcification assay, Alizarin Red staining of WT VSMCs; format: cell-based, mouse
Method in brief: (§1)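 Aortic VSMCs from WT, Enpp1-/- or Phospho1-/- mice were isolated by collagenase digestion and grown in triplicate for 21 days. Medium was α-MEM with 50 µg/mL ascorbic acid plus 2.5 mmol/L β-glycerophosphate (all genotypes) or 3 mmol/L sodium phosphate (WT), changed every second day. Test compound (DMSO; final 30 µmol/L), alone or combined, was added at each change. Staining used 2% Alizarin Red (pH 4.2, 30 min RT), then 10% cetylpyridinium chloride extraction, absorbance read. Values are % of vehicle control, mean ± S.E.M.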

PHOSPHO1 = target: T3, PHOSPHO1 (Homo sapiens, UniProt Q8TCT1); experiment: Mechanism of PHOSPHO1 inhibition, double reciprocal plots; format: biochemical
T3 sequence (Q8TCT1 1-292 isoform Q8TCT1-3): T1 sequence (Q8TCT1 1-292 isoform Q8TCT1-3)

ENPP1 = target: T4, ENPP1 (Homo sapiens, UniProt P22413); settings: cited from earlier work
T4 sequence (P22413 98-925 limits assumed): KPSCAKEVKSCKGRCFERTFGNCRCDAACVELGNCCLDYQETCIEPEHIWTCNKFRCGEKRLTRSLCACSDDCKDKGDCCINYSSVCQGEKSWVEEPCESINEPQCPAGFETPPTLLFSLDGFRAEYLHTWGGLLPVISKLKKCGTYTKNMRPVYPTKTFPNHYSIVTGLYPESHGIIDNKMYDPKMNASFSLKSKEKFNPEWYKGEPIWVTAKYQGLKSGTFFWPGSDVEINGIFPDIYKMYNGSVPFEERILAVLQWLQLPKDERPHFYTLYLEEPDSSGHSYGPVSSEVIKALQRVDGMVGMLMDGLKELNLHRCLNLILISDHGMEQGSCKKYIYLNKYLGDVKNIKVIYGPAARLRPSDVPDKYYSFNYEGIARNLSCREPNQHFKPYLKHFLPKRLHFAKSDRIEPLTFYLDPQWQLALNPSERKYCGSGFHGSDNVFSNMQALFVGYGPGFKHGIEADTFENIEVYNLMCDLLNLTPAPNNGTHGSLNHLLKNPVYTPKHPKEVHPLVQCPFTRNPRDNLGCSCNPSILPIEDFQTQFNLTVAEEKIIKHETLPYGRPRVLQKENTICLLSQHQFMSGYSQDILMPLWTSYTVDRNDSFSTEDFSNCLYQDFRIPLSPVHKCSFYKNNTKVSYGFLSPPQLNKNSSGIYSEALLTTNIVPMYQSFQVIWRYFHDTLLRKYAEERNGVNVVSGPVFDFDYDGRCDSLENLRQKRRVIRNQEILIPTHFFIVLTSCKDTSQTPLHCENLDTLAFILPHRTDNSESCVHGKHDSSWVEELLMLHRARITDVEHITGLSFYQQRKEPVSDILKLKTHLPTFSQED

Phospho1^-/- VSMCs = experiment: Calcification assay, Alizarin Red staining of Phospho1-/- VSMCs; format: cell-based, mouse; settings: 21 days, β-glycerophosphate, inhibitor 30 μmol/L
Method in brief: as §1

Enpp1^-/- VSMCs = experiment: Calcification assay, Alizarin Red staining of Enpp1-/- VSMCs; format: cell-based, mouse; settings: 21 days, β-glycerophosphate, inhibitor 30 μmol/L
Method in brief: as §1

Row | Compound | mineralization of Phospho1-/- chondrocytes [1] | IC50 ([2]; P-Cho IC50, substrate P-Cho 62.5 μmol/L) | IC50 ([2]; P-Etn IC50, substrate P-Etn 62.5 μmol/L) | inhibition of TNAP activity (TNAP) | toxicity to smooth muscle cells observed in the mineralization studies (WT VSMCs) | effect on mineralization in words (WT VSMCs; WT VSMCs, 21 days, inhibitor 30 μmol/L) | Ki (PHOSPHO1) | nature of the PHOSPHO1 inhibition (PHOSPHO1; double reciprocal plots versus P-Etn) | inhibition of ENPP1 activity (ENPP1; ref Ciancaglini et al. (2010), 25, 42) | inhibition of PHOSPHO1 in point experiments ([2]; inhibitor 1, 10, 30 μmol/L, substrates P-Etn and P-Cho) | effect on mineralization in words (Phospho1^-/- VSMCs) | effect on mineralization in words (Enpp1^-/- VSMCs) | cross-inhibition of ENPP1 (ENPP1)
1 | Cc1c(OCC(F)(F)F)ccnc1C[S+]([O-])c1nc2ccccc2[nH]1 (stereo not shown) [Lansoprazole] | inhibited mineralization | 60 ± 10 nM | 70 ± 10 nM | partially inhibits | showed toxicity to smooth muscle cells | significantly inhibited mineralization | 160 ± 30 nM | competitive | partially inhibits |  |  |  | 
2 | COc1ccc(OC)c(S(=O)(=O)Nc2cnc3ccccc3c2)c1 [MLS-0038949] |  |  |  |  |  |  |  |  |  | selectively inhibits TNAP, but not PHOSPHO1 | significantly inhibited mineralization | strongly reduced mineralization | does not cross-inhibit
